Results: ChEMBL document CHEMBL3352166, “Structure-guided design and development of novel benzimidazole class of compounds targeting DNA gyraseB enzyme of Staphylococcus aureus” (Bioorg Med Chem, 2014)
Converted amounts (≈) assume the structure as drawn.

Columns and labels:
[1] = biological target: DNA gyrase subunit B (Staphylococcus aureus, UniProt P0A0K8); assay: Inhibition of Staphylococcus aureus DNA gyrase B ATPase activity
[2] = biological target: DNA gyrase (Staphylococcus aureus, UniProt P0A0K8+P20831); assay: Inhibition of Staphylococcus aureus DNA gyrase-mediated supercoiling of relaxed DNA using pBR 322 as substrate by agarose gel electrophoresis analysis; assay type: protein-complex assay
Sequence of DNA gyrase (P0A0K8 whole entry): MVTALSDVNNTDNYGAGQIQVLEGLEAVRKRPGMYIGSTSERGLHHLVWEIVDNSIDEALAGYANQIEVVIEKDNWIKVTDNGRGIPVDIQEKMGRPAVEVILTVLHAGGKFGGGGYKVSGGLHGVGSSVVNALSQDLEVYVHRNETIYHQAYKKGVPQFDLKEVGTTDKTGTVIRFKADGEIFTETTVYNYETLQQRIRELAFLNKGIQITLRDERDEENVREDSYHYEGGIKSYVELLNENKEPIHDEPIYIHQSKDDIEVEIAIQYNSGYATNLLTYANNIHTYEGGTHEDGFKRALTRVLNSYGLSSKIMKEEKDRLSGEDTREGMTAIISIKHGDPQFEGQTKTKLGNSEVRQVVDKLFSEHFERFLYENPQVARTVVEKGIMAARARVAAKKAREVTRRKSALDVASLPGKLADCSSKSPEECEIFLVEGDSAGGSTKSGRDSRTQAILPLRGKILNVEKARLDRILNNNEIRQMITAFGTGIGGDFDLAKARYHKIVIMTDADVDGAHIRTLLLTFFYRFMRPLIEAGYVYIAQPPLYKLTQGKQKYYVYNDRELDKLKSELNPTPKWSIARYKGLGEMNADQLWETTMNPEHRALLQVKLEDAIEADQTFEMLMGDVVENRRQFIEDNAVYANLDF
Sequence of DNA gyrase (P20831 whole entry): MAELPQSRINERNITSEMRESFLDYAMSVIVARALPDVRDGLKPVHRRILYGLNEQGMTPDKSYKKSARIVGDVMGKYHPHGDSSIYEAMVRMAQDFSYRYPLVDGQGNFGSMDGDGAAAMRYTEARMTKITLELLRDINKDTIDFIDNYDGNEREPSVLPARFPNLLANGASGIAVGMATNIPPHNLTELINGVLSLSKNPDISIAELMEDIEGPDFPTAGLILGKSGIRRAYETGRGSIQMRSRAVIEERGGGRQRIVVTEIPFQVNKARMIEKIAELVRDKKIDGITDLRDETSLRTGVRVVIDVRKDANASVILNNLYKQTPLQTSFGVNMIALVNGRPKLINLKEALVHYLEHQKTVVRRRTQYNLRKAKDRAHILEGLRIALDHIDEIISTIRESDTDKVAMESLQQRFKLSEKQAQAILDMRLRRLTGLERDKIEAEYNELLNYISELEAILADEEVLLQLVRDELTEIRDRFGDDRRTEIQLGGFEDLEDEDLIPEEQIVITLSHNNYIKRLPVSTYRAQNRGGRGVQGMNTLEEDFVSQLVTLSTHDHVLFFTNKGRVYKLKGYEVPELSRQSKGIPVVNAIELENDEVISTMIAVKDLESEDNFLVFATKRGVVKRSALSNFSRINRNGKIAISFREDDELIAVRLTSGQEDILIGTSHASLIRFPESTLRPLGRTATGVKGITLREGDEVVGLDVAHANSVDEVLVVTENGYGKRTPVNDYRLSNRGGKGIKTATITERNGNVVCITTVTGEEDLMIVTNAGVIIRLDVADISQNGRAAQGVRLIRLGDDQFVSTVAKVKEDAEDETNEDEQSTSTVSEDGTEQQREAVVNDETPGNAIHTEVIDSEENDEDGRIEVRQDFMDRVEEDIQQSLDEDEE

[3] = system: Staphylococcus aureus; assay: Antimicrobial activity against Staphylococcus aureus MTCC 3160 after 16 to 24 hrs by agar dilution method; assay type: functional
Method in brief: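 MIC by agar dilution per CLSI on Mueller-Hinton agar. Overnight colonies were suspended to about 10^6 cfu/mL, and 1 mL was added to 19 mL medium. Compounds were made up in 0.9% saline and tested over about 10 doubling dilutions, 100 µM to 0.1 µM. Plates ran 16-20 h at 35 °C in ambient air. MIC was the lowest concentration preventing visible growth.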

[4] = Cytotoxicity against human HEK293 cells assessed as reduction in cell viability at 100 uM after 72 hrs by MTT assay; assay type: cell-based; conditions: read-out: INH
Method in brief: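 HEK-293 cells were seeded at 5000 per well and left 24 h, then washed. They were exposed to 100 µM in RPMI + 5% FBS + 1% penicillin/streptomycin, with final DMSO ≤0.5%, for 72 h at 37 °C in 5% CO2. DMSO-treated cultures served as controls. Viability was read by MTT at 570 nm, in triplicate, as percentage inhibition.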

[5] = system: Staphylococcus aureus; assay: Inhibition of biofilm formation in methicillin-resistant Staphylococcus aureus MTCC 96 after 24 hr incubation by tissue culture plate method; conditions: MTCC 96, 24 h
[6] = system: Staphylococcus aureus; assay: Antimicrobial activity against methicillin-resistant Staphylococcus aureus MTCC 96 after 16 to 24 hrs by agar dilution method; assay type: functional
Method in brief: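 Agar dilution per CLSI guidelines on Mueller-Hinton agar. Overnight colonies suspended to about 10^6 cfu/mL, and 1 mL added to 19 mL medium. Stocks in 0.9% saline, tested over about 10 doubling dilutions from 100 µM to 0.1 µM. Plates incubated at 35 °C in ambient air for 16-20 h. MIC taken as the lowest concentration preventing visible growth.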

Sequence of DNA gyrase subunit B (P0A0K8 whole entry): as the sequence (P0A0K8 whole entry) above

Compound | IC50 [1] [µM] | IC50 [2] [µM] | MIC [3] [µM] | cytotoxicity at 72 h, 100 µM [4] [%] | IC50 [5] [µM] | MIC [6] [µM]
Cc1sc2nc(SCC(=O)Nc3cccc(C(=O)O)c3)nc(O)c2c1C | 17.3 | 8.22 |  |  |  | 
Cc1sc2nc(SCC(=O)Nc3ccc(Cl)c(C(=O)O)c3)nc(O)c2c1C | 77.3 | > 50 |  |  |  | 
O=c1nc(/C=C/c2ccc(/C=C/c3cc(C(F)(F)F)[nH]c(=O)n3)cc2)cc(C(F)(F)F)[nH]1 | 42.2 | 24.9 |  |  |  | 
CNc1cc(CCNC(=O)c2ccc3oc(O)nc3c2)nc(-c2ccncc2)n1 | 92.1 | > 50 |  |  |  | 
CC(=O)Nc1ccc(OCC[n+]2ccc(CCS(=O)(=O)[O-])cc2)cc1 | 77.1 | 45.1 |  |  |  | 
Cc1cc2ncn(CC(O)COc3cccc(C(=O)O)c3)c2cc1C (configuration not stated) | 12.9 | 3.13 |  |  |  | 
O=C(O)CCCC(=O)Nc1ccc(-c2nc3ccccc3[nH]2)cc1 | 12.6 | 2.9 |  |  |  | 
O=C(O)CCC(=O)Nc1ccc(NC(=O)c2ccco2)cc1 | 12.9 | 3.13 |  |  |  | 
CC(Cc1c[nH]c2ccccc12)NC(=O)CSS(=O)(=O)O (configuration not stated) | 89.9 | > 50 |  |  |  | 
CCc1cc(=O)nc(SCC(=O)Nc2cccc(C(=O)O)c2)[nH]1 | 65 | > 50 |  |  |  | 
CCOc1cc(/C=C(\C#N)c2nc3ccc(C)cc3[nH]2)ccc1OCC(=O)O | 82.1 | > 50 |  |  |  | 
O=C(O)CC(=O)Nc1ccc(-c2nc3ccccc3[nH]2)cc1 | 6.91 | 6.12 | 42.3 (≈ 12.5 µg/mL) | 7.2 | 47.8 | 21.2 (≈ 6.25 µg/mL)
O=C(O)CCC(=O)Nc1ccc(-c2nc3ccccc3[nH]2)cc1 | 7.32 | 6.12 | 20.2 (≈ 6.25 µg/mL) | 2.9 | 88.3 | 40.4 (≈ 12.5 µg/mL)
COC(=O)CCCC(=O)Nc1ccc(-c2nc3ccccc3[nH]2)cc1 | 36.3 | 25 | 148 (≈ 50 µg/mL) | 9.7 | > 100 | 148 (≈ 50 µg/mL)
O=C(O)CCCCC(=O)Nc1ccc(-c2nc3ccccc3[nH]2)cc1 | 5.7 | 6.12 | 37 (≈ 12.5 µg/mL) | 32.1 | 81.5 | 37 (≈ 12.5 µg/mL)
O=C(O)CC(=O)Nc1ccc(-c2nc3cc(F)ccc3[nH]2)cc1 | 13.4 | 16.3 | 79.8 (≈ 25 µg/mL) | 18.1 | > 100 | 79.8 (≈ 25 µg/mL)
O=C(O)CCC(=O)Nc1ccc(-c2nc3cc(F)ccc3[nH]2)cc1 | 17.6 | 12 | 38.2 (≈ 12.5 µg/mL) | 28.7 | 82.7 | 38.2 (≈ 12.5 µg/mL)
COC(=O)CCCC(=O)Nc1ccc(-c2nc3cc(F)ccc3[nH]2)cc1 | 18.6 | 10.7 | 70.3 (≈ 25 µg/mL) | 33.8 | 59.3 | 32.2 (≈ 11.4 µg/mL)

Compound | IC50 [1] [µM] | IC50 [2] [µM] | MIC [3] [µM] | cytotoxicity at 72 h, 100 µM [4] [%] | IC50 [5] [µM] | MIC [6] [µM]
O=C(O)CCCCC(=O)Nc1ccc(-c2nc3cc(F)ccc3[nH]2)cc1 | 15.3 | 7.1 | 35.2 (≈ 12.5 µg/mL) | 29 | > 100 | 59.3 (≈ 21.1 µg/mL)
O=C(O)CC(=O)Nc1ccc(-c2nc3cc(Cl)ccc3[nH]2)cc1 | 26.3 | 18.2 | 75.8 (≈ 25 µg/mL) | 25.6 | > 100 | 75.8 (≈ 25 µg/mL)
O=C(O)CCC(=O)Nc1ccc(-c2nc3cc(Cl)ccc3[nH]2)cc1 | 11.2 | 9.8 | 36.4 (≈ 12.5 µg/mL) | 31.7 | 53.2 | 36.4 (≈ 12.5 µg/mL)
O=C(O)CCCC(=O)Nc1ccc(-c2nc3cc(Cl)ccc3[nH]2)cc1 | 9.85 | 9.13 | 34.9 (≈ 12.5 µg/mL) | 45.5 | > 100 | 69.8 (≈ 25 µg/mL)
COC(=O)CCCC(=O)Nc1ccc(-c2nc3cc(Cl)ccc3[nH]2)cc1 | 35.6 | 22.2 | 67.2 (≈ 25 µg/mL) | 27.9 | > 100 | 134 (≈ 50 µg/mL)
O=C(O)CCCCC(=O)Nc1ccc(-c2nc3cc(Cl)ccc3[nH]2)cc1 | 13.1 | 8.91 | 33.6 (≈ 12.5 µg/mL) | 39.7 | 39.2 | 33.6 (≈ 12.5 µg/mL)
O=C(O)CC(=O)Nc1ccc(-c2nc3cc([N+](=O)[O-])ccc3[nH]2)cc1 | 4.93 | 2.23 | 9.18 (≈ 3.12 µg/mL) | 26.9 | 18.4 | 18.3 (≈ 6.24 µg/mL)
O=C(O)CCC(=O)Nc1ccc(-c2nc3cc([N+](=O)[O-])ccc3[nH]2)cc1 | 17.5 | 8.32 | 17 (≈ 6.01 µg/mL) | 24.6 | 27.9 | 17 (≈ 6.01 µg/mL)
O=C(O)CCCC(=O)Nc1ccc(-c2nc3cc([N+](=O)[O-])ccc3[nH]2)cc1 | 6.83 | 6.12 | 33.9 (≈ 12.5 µg/mL) | 27.2 | 62.3 | 44.1 (≈ 16.3 µg/mL)
COC(=O)CCCC(=O)Nc1ccc(-c2nc3cc([N+](=O)[O-])ccc3[nH]2)cc1 | 9.83 | 5.3 | 32.7 (≈ 12.5 µg/mL) | 35.9 | 59.3 | 32.7 (≈ 12.5 µg/mL)
O=C(O)CCCCC(=O)Nc1ccc(-c2nc3cc([N+](=O)[O-])ccc3[nH]2)cc1 | 9.82 | 6.09 | 32.6 (≈ 12.5 µg/mL) | 31.7 | 44.2 | 32.6 (≈ 12.5 µg/mL)
COc1ccc2[nH]c(-c3ccc(NC(=O)CC(=O)O)cc3)nc2c1 | 11.1 | 18.4 | 38.4 (≈ 12.5 µg/mL) | 27.4 | > 100 | 76.8 (≈ 25 µg/mL)
COc1ccc2[nH]c(-c3ccc(NC(=O)CCC(=O)O)cc3)nc2c1 | 13.4 | 11.3 | 73.7 (≈ 25 µg/mL) | 26.7 | > 100 | 73.7 (≈ 25 µg/mL)
COc1ccc2[nH]c(-c3ccc(NC(=O)CCCC(=O)O)cc3)nc2c1 | 8.93 | 5.32 | 35.4 (≈ 12.5 µg/mL) | 22.4 | 52.2 | 35.4 (≈ 12.5 µg/mL)
COC(=O)CCCC(=O)Nc1ccc(-c2nc3cc(OC)ccc3[nH]2)cc1 | 21.3 | 12.5 | 68 (≈ 25 µg/mL) | 50.5 | 63.9 | 34 (≈ 12.5 µg/mL)
COc1ccc2[nH]c(-c3ccc(NC(=O)CCCCC(=O)O)cc3)nc2c1 | 22.9 | 12.5 | 68 (≈ 25 µg/mL) | 29.4 | 71.1 | 34.1 (≈ 12.5 µg/mL)
O=C(O)c1cn(C2CC2)c2cc(N3CCNCC3)c(F)cc2c1=O [CIPROFLOXACIN] |  |  |  |  | 16.9 | 
CO[C@@H]1[C@@H](OC(N)=O)[C@@H](O)[C@H](Oc2ccc3c(O)c(NC(=O)c4ccc(O)c(CC=C(C)C)c4)c(=O)oc3c2C)OC1(C)C [NOVOBIOCIN] |  |  | 0.25 (≈ 0.153 µg/mL) |  |  | 
